{"source": "paper PMC5395305", "about": "(Bioorganic & medicinal chemistry letters, 2017)", "key": {"[1]": {"tested_on": "bleomycin-induced dermal fibrosis", "details": "mice, 14 days of IP dosing, 100 mg/kg bid; cited from earlier work"}, "[2]": {"assay": "Stability to incubation with mouse liver microsomes", "assay_type": "in vitro ADME", "details": "relative to 1"}, "ACTA2 expression": {"tested_on": "ACTA2 expression", "assay": "ACTA2 mRNA expression", "assay_type": "cell-based", "details": "Homo sapiens, Fibroblast, 24 h, read-out: ACTA2 (%ctrl), inhibition of ACTA2 expression (percent control), TGF-β-stimulated human dermal fibroblasts, 10 μM, 24 hrs, mean of n=3"}, "[3]": {"tested_on": "conjunctival fibrosis (scar tissue formation)", "details": "preclinical model of conjunctival fibrosis; ref 18 (Yu-Wai-Man et al); cited from earlier work"}, "[4]": {"tested_on": "bleomycin-induced dermal fibrosis", "assay": "Bleomycin-induced dermal fibrosis in mice", "assay_type": "in vivo", "details": "PO 50 mg/kg qd, 14 days, vs bleomycin treatment alone", "how_it_was_run": "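Three groups of mice (n=8) were treated daily for 14 days. Controls received intracutaneous PBS. The bleomycin group received intracutaneous bleomycin with concurrent oral gavage of vehicle. The treated group received intracutaneous bleomycin with concurrent oral gavage of test compound at 50 mg/kg. Read-outs were dermal thickness and hydroxyproline content, each compared with bleomycin alone.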"}, "[5]": {"tested_on": "Rho/MRTF/SRF pathway (SRE.L promoter luciferase reporter)", "assay": "Inhibition of Gα12-stimulated SRE.Luciferase activity in HEK293T cells", "assay_type": "cell-based", "how_it_was_run": "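HEK293T cells were transfected with a luciferase reporter driven by the MRTF-selective SRE.L promoter. Reporter activity was Gα12-stimulated, and inhibition of luciferase signal by test compound was measured. Values are means of n ≥ 3.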"}}}
{"smiles": "O=C(Nc1ccc(Cl)cc1)C1CCCN(C(=O)c2cccc(-c3ccco3)c2)C1", "note": "(centres unmarked) [Cmpd 1]", "values": [{"measurement": "Effect on development of bleomycin-induced dermal fibrosis", "setting": "[1]", "result": "can attenuate the development of bleomycin-induced dermal fibrosis"}]}
{"smiles": "O=C(Nc1ccc(Cl)cc1)C1CN(C(=O)c2cccc(-c3ccco3)c2)CC(F)(F)C1", "note": "(centres unmarked) [Cmpd 8a]", "values": [{"measurement": "Lengthening of half-time in MLM (factor)", "setting": "[2]", "result": "three"}, {"measurement": "mrna remaining at 10 µM", "setting": "ACTA2 expression", "result": 9, "unit": "%"}, {"measurement": "Effect on scar tissue formation", "setting": "[3]", "result": "prevent scar tissue formation"}]}
{"smiles": "O=C(Nc1ccc(Cl)cc1)C1CN(C(=O)c2cccc(-c3ccncc3)c2)CC(F)(F)C1", "note": "(centres unmarked) [Cmpd 8f]", "values": [{"measurement": "Reduction of bleomycin-induced increase in dermal thickness", "setting": "[4]", "result": "−55", "unit": "%"}, {"measurement": "Reduction of bleomycin-induced increase in hydroxyproline content", "setting": "[4]", "result": "−62", "unit": "%"}]}
{"smiles": "C=C1CC(C(=O)Nc2ccc(Cl)cc2)CN(C(=O)c2cccc(-c3ccco3)c2)C1", "note": "(centres unmarked) [Cmpd 23]", "values": [{"measurement": "Improvement of SRE.L potency", "setting": "[5]; relative to 5-carbonyl/parent series", "result": "~10", "unit": "fold"}]}
{"smiles": "CN(C(=O)C1CCCN(C(=O)c2cccc(-c3ccco3)c2)C1)c1ccc(Cl)cc1", "note": "(centres unmarked) [Cmpd 26]", "values": [{"measurement": "Reduction of SRE.L activity", "setting": "[5]; relative to 1", "result": 10, "unit": "fold"}]}
